HKDC1 inh: HKDC1 hexokinase inhibitors, primary screen, biochemical, fluorescence, uHTS | AID 493160, 2011 | inhibition, % at 20 µM | actives 0.16% (n = 340,000) | recombinant HKDC1, G6PDH/diaphorase resazurin coupled fluorescence | Q2TB90;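 active means inhibition above about 35% when tested at 20 µM, limit read from the data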
Target sequence (Q2TB90 whole entry, looked up): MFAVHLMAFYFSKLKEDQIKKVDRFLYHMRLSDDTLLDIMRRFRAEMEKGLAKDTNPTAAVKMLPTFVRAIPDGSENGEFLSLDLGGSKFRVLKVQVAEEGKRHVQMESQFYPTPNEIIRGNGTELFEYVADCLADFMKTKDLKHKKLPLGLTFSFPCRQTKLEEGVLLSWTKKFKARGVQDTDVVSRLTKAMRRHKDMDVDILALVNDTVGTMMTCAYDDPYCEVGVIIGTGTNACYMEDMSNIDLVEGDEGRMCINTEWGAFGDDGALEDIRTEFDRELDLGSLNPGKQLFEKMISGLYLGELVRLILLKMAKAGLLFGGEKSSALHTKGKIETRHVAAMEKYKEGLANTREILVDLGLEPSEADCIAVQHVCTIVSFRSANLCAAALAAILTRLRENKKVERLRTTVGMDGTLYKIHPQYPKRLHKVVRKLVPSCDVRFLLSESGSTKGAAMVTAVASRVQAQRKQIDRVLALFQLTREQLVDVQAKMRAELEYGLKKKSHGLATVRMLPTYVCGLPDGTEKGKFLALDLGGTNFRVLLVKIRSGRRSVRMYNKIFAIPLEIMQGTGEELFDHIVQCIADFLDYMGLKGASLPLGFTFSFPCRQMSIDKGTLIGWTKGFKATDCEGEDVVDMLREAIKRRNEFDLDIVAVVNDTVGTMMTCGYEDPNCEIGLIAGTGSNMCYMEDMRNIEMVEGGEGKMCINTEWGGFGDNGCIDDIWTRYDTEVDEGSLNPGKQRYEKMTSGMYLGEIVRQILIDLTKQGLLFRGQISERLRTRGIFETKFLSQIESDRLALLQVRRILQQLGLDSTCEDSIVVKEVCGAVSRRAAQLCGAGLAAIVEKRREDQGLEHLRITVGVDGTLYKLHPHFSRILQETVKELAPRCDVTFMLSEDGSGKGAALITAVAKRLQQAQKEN
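Incubation: 90 min at room temperature in dark / Material: recombinant HKDC1 (HK5) hexokinase enzyme, produced in-house / Quantity: enzyme 5 µg/mL final / Compound: one dose of 20 µM, 1% DMSO / Reagent: glucose and ATP substrates / Buffer or medium: Tris pH 8.0 buffer with MgCl2, Tween-20, BSA, BME / Technique: resorufin fluorescence at 613 nm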
PfG6PD inh: PfG6PD enzyme inhibitors, primary screen, biochemical, fluorescence intensity, uHTS; actives 0.78% (n = 350,000); AID 504690, 2011; inhibition, % at 20 µM; PfGluPho enzyme, NADPH resazurin-diaphorase fluorescence;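 active means inhibition reaching at least a set limit at 20 µM in the primary screen, cut at about 59% in these data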
ABHD5 PLIN5 PPI: ABHD5-PLIN5 interaction inhibitors, primary screen, cell lysate, split luciferase complementation, luminescence. actives 0.78% (n = 360,000). inhibition, % at 4 µM. Split G. princeps luciferase complementation, 4 h. Perilipin-5 (Homo sapiens) + 1-acylglycerol-3-phosphate O-acyltransferase ABHD5 (Homo …;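 active means inhibition above the mean inhibition across every tested compound plus 3 SD, cut at about 22% in these data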
Granule exo inh: LAMP-1 surface exposure blockers, TALL-104 cells – cell-based, flow cytometry, MLPCN library, primary screen. actives 0.66% (n = 360,000). TALL-104 LAMP-1 surface exposure; cells stimulated with thapsigargin and PMA. inhibition, % at 10 µM;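 active means inhibition above about 55%, limit read from the data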
ABHD5 PLIN5 conf: ABHD5-PLIN5 interaction inhibitors, confirmation, biochemical, luminescence; shares compounds with ABHD5 PLIN5 PPI; inhibition, % at 4 µM; actives 67% (n = 2,200); in the data active means inhibition above about 23%
HNF4 counter: HNF4 dimerization inhibitors, counter-screen for ABHD5-PLIN5 interaction inhibitor project, biochemical, split-luciferase complementation, luminescence | shares compounds with ABHD5 PLIN5 PPI | inhibition, % at 4 µM | actives 77% (n = 2,200) | AID 651674, 2012;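 active means mean inhibition across replicate wells exceeding the computed hit threshold, cut at about 13% in these data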;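 further: light from luciferase halves that rejoin when HNF4 fusion proteins dimerize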
Numbers stand for hits; 0 = inactive; - = not tested or not shown. Only some compounds are listed: those with a hit (about 2.2% of all), similar ones and a draw of the others.

SMILES	HKDC1 inh	PfG6PD inh	ABHD5 PLIN5 PPI	Granule exo inh	ABHD5 PLIN5 conf	HNF4 counter
COc1ccc(OC)c(NC(=O)c2nc3ccccc3s2)c1	0	0	0	0	-	-
CSc1ccc(S(=O)(=O)NCc2ccccc2Cl)cc1	0	0	0	0	-	-
O=C(C=Cc1ccccc1)c1ccc([N+](=O)[O-])cc1	0	0	67	0	95	91
CC1CN(C2=CC(=O)CCC2)CC(C)O1 (stereo not given)	0	0	31	0	0	13
O=C(CN1CCN(c2ccc(F)cc2)CC1)Nc1nccs1	0	0	0	0	-	-
CCOC(=O)c1nc(S(C)(=O)=O)ncc1Cl	0	0	55	0	56	90
COc1cccc(/C=C/C(=O)c2ccc(C)c([N+](=O)[O-])c2)c1	0	0	56	0	102	105
O=C1CC(c2ccc(Cl)cc2)Oc2ccc(Cl)cc21 (stereo not given)	0	0	23	0	62	33
NC(Cc1ccc(C(F)(F)F)cc1)c1csc(Nc2ccc(C(=O)NCc3ccco3)cn2)n1 (stereo not given)	-	-	0	0	-	-
Cc1c(Br)c([N+](=O)[O-])nn1CCCC(=O)NC(C)c1ccccc1 (stereo not given)	0	0	0	0	-	-
N#CC1c2ccccc2C=CN1C(=O)N(c1ccccc1)c1ccccc1 (stereo not given)	0	0	36.2	0	32.0	34.0
Cc1cc(NC(=O)Cc2ccsc2)ccc1Br	0	0	0	0	-	-
CCn1c(C)c(CS(=O)(=O)c2ccccc2)[nH]c1=O	0	0	34	0	57	77
C[C@H](CO)N1C[C@H](C)[C@@H](CN(C)Cc2ccc(C(=O)Nc3ccccc3N)cc2)Oc2c(NC(=O)C3CCCCC3)cccc2C1=O	0	0	72	0	0	0
COc1ccc(N2CCN(S(=O)(=O)CCNC(=O)Cc3ccc([N+](=O)[O-])cc3)CC2)cc1	0	0	68	0	0	0
CCSc1nc2ccccc2n1C(=O)/C=C\c1ccc(OC)c(OC)c1	0	0	40	0	77	60
Cc1ccc(O)c(Cc2cc(C)cc(Cc3cc(C)ccc3O)c2O)c1	-	0	0	0	-	-
COc1cc(/C=C2/C(=N)N3N=C(CC(=O)N4CCOCC4)SC3=NC2=O)ccc1OCc1ccc(F)cc1	0	0	0	0	-	-
CSc1nc(O)c(Nc2ccccc2)c(=O)[nH]1	0	0	0	0	-	-
CCN(CC)S(=O)(=O)c1ccc(N2CCc3ccccc3C2)nc1	0	0	44.5	0	61.0	72.2
O=c1c2ccccc2nc2ccc(NCc3ccco3)nn12	0	0	31.4	0	72.4	79.9
CCC(=O)c1ccc(SC(=O)N(C)C)cc1O	0	0	0	0	-	-
S=C1Nc2ccccc2CS1	-	0	0	0	-	-
CSc1nc2ccccc2nc1N(C)S(=O)(=O)c1ccc(C)cc1	0	0	0	0	-	-
CC(C)N(C(C)C)S(=O)(=O)c1ccc(Cl)nc1	0	0	0	0	-	-
SMILES	HKDC1 inh	PfG6PD inh	ABHD5 PLIN5 PPI	Granule exo inh	ABHD5 PLIN5 conf	HNF4 counter
O=C(/C=C/c1ccco1)NCc1ccc(F)cc1	0	0	0	0	-	-
O=C(C=Cc1ccco1)c1ccc([N+](=O)[O-])cc1	0	0	35	0	47	42
C=CCOc1cccc(C(=O)/C=C2/C(=O)Nc3ccccc32)c1	0	0	65	0	80	90
O=C(/C=C/c1ccc(O)c(O)c1)c1ccc(S(=O)(=O)N2CCCCCC2)cc1	0	0	32	0	70	67
O=C1C=CC(O)(c2cc(=O)c3c(O)cc(O)cc3o2)C=C1	0	0	89.0	0	101.3	106.1
O=C(N/N=C/C=C/c1ccco1)C(O)c1ccccc1 (stereo not given)	0	0	34.9	0	47.2	59.6
COc1ccc(/C=C/C(=O)c2ccc(C)c([N+](=O)[O-])c2)cc1O	0	0	40	0	80	73
Cc1ccc(S(=O)(=O)Nc2cccc(S(=O)(=O)Nc3ccccc3C(=O)O)c2)c(C)c1	0	0	0	0	-	-
COc1ccc(-n2cc(CNC3CCN(C)CC3)c(-c3cccc(F)c3)n2)cc1	0	0	31.5	0	0	0
Cc1ccc(Nc2n[nH]c(=S)s2)cc1	-	0	0	0	-	-
COc1ccccc1NC(=O)CC1C(=O)NCCN1C(=O)Nc1ccc(Cl)c(Cl)c1 (stereo not given)	0	0	23.6	0	0	0
CCOc1cc(CNc2ccc(O)cc2)cc(Br)c1OCc1ccccc1F	0	0	0	0	-	-
C=CCNC(=S)/N=c1/ccccn1CC	0	0	0	0	-	-
N#C/C(=C\c1ccc(C#N)cc1)C(=O)c1ccccc1	0	0	0	0	-	-
Cc1ccnc(SCC(=O)NC2CC2)n1	0	0	0	0	-	-
O=C1C=C(NCc2ccccc2)CCC1	0	0	0	0	-	-
Cc1cccc(NC(=S)N2CCC(NC(=O)c3cccc(F)c3)CC2)c1	0	0	0	0	-	-
CCOc1ccc(S(=O)(=O)NCc2ccco2)c2ccccc12	0	0	26.2	0	0	0
O=C(O)CCc1ccc(-c2ccc(Cl)cc2)o1	0	0	43.0	0	0	0
C=CCNC(=O)/C(C#N)=C/c1cc(Br)ccc1OC	0	0	43	0	56	45
CCOc1ccc(NC(=O)CN(C)C(=O)C2CCN(C(=O)Nc3ccccc3)CC2)cc1OCC	0	0	0	0	-	-
COc1ccccc1C(c1c(O)nc(SC)[nH]c1=O)c1c(O)nc(SC)[nH]c1=O	0	0	24	0	49	42
COc1ccc(Nc2nc3[nH]c(=O)cc(O)c3s2)cc1	0	0	0	0	-	-
CCOC(=O)COc1ccc(/C=C/[N+](=O)[O-])c(OCC(=O)OCC)c1	0	0	28.1	0	62.5	94.6
Cc1cccc2cc3c(nc12)SC(=NCC1CCCO1)N(Cc1ccco1)C3 (stereo not given)	0	0	26.0	0	43.1	77.0
O=c1[nH]cnc(O)c1C1C=CC=CC=C1	0	0	50	0	32	49

Screens as filed in PubChem.
